Source: publication PMC9719714 (International Journal of Nanomedicine, 2022)
“And” between values parts separate entries of the source, which are not always exact repeats. Identical values can stand only once. Like-named read-outs stand apart in the source and are kept apart here.

How the values were obtained:
[1] = system: MRSA-pvl+; experiment: Time-kill experiment; assay type: cell-based, Staphylococcus aureus; details: >3 h of exposure (Figure S2)
In short: (§1)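 S. aureus suspension (1.5 × 10^5 CFU/mL) and test compound, prepared at 150 μg/mL before mixing, were added in equal volumes to flasks of MH broth. A flask without test compound served as control. Flasks were shaken at 150 rpm and 37°C for 24 h. At set intervals, 100 μL aliquots were spread on MH agar for colony counts.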

[2] = system: MSSA; experiment: Time-kill experiment; assay type: cell-based, Staphylococcus aureus
In short: as §1

[3] = system: MRSA-pvl-; experiment: Time-kill experiment; assay type: cell-based, Staphylococcus aureus; details: >3 h of exposure (Figure S2)
In short: as §1

[4] = system: MRSA; experiment: Time-kill experiment; assay type: cell-based, Staphylococcus aureus; details: for inhibition at 150 µg/mL: Staphylococcus aureus, MRSA, read-out: percentage of inhibition (time-kill)
In short: as §1

[5] = system: MRSA-pvl+; experiment: Kirby-Bauer disk diffusion test; assay type: cell-based, Staphylococcus aureus; details: 18 h
In short: (§2)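 Disk diffusion followed CLSI 2013. Sterile disks soaked in test compound (0–1000 µg/mL) were placed on MH agar and held 30 min at room temperature for diffusion. Plates were then incubated 18 h at 37°C and zones of inhibition read. Controls were distilled water (negative) and a 30 µg cefoxitin disk (positive). Strains were MSSA ATCC 25923 and community-acquired MRSA-pvl+ (A33) and pvl- (172817) lab isolates.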

[6] = system: MSSA; experiment: HRTEM observation of treated bacteria; assay type: cell-based, Staphylococcus aureus; details: 150 µg/mL for 12 h
In short: (§3)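 After the time-kill exposure, MRSA (ATCC 700699) and MSSA (ATCC 25923) cells were processed for electron microscopy. Reagents included glutaraldehyde, cacodylate buffer, osmium tetroxide and acetone, followed by resin embedding. Sections of 1 µm were cut and stained with toluidine blue, and areas were chosen by light microscopy. Sections were then mounted on 100-mesh copper grids, stained 15 min with 1% aqueous uranyl acetate, washed, and imaged at 100 kV.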

[7] = system: zebrafish embryos; experiment: Reactive oxygen species; assay type: in vivo
In short: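 Wild-type AB zebrafish embryos at 24 hpf, one per well and 10 per group, were exposed to five concentrations of test compound for 30, 60, 120 or 240 min. Controls were distilled water and 0.5 mM H2O2. Embryos were washed in PBS and spun 10,000 rpm, 5 min, 4°C. They were homogenized in cold PBS and spun 12,372 rpm, 30 min, 4°C. Supernatant was incubated with DCFH-DA (stock 10 mg/mL in DMSO) 30 min in the dark; fluorescence read at ex 485/em 530 nm, in triplicate.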

[8] = system: MRSA; experiment: CFU counting method; assay type: cell-based; details: Staphylococcus aureus, read-out: percentage of inhibition (CFU)
In short: (§4)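 S. aureus strains (MRSA ATCC 700699; community-acquired MRSA-pvl+ A33 and MRSA-pvl- 172817 from the lab collection) at 1.5 × 10^5 CFU/mL were combined in well plates with MH broth and test compound (0–1000 μg/mL). Plates were shaken 4 h at 37°C, then diluted 100-fold and swabbed onto MH agar. After drying at room temperature, plates were incubated 18 h at 37°C and colonies counted. Percentage inhibition was calculated relative to distilled water (negative control); cefoxitin served as positive control.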

[9] = system: MRSA; experiment: HRTEM observation of treated bacteria; assay type: cell-based, Staphylococcus aureus; details: 150 µg/mL for 12 h
In short: as §3

[10] = system: 3T3 murine fibroblast cells; experiment: In vitro cytotoxicity MTT assay; assay type: cell-based; details: 50 µg/mL, 24 h
[11] = In vitro cytotoxicity MTT assay; assay type: cell-based, murine; details: mouse, 3T3 murine fibroblast cells, cell viability
[12] = system: MSSA; experiment: Kirby-Bauer disk diffusion test; assay type: cell-based, Staphylococcus aureus; details: 18 h
In short: as §2

[13] = system: MRSA-pvl+; experiment: CFU counting method; assay type: cell-based; details: Staphylococcus aureus, read-out: percentage of inhibition (CFU)
In short: as §4

[14] = system: MRSA-pvl-; experiment: CFU counting method; assay type: cell-based, Staphylococcus aureus; details: 50 µg/mL
In short: as §4

[15] = system: MRSA-pvl-; experiment: Kirby-Bauer disk diffusion test; assay type: cell-based, Staphylococcus aureus; details: 18 h
In short: as §2

In the case of `CO[C@@]1(NC(=O)Cc2cccs2)C(=O)N2C(C(=O)O)=C(COC(N)=O)CS[C@@H]21` [CFX, cefoxitin], the “inhibition (time-kill)” value [1] is reported as “total inhibition”, the “inhibition (time-kill)” value ([2]; >3 h of exposure (Figure S2)) is reported as “total inhibition” and the “inhibition (time-kill)” value [3] is reported as “total inhibition”. The “inhibition (time-kill)” value ([4]; >3 h of exposure (Figure S2)) was “total inhibition”.

In the case of `O=C(O)c1cc(O)c(O)c(O)c1` [GA, Gallic acid], the inhibition at 150 µg/mL ([2]; Staphylococcus aureus, MSSA, 2 h, read-out: percentage of inhibition (time-kill)) is reported as 50.7%, the “concentration at which growth is inhibited (zone of inhibition)” value (“concentration … (zone of inhibition)” below) [5] is reported as 300 µg/mL and the “morphological changes of bacterial cells (HRTEM)” value [6] is reported as “disrupted morphology and damaged surface”. For the same molecule, the ROS content ([7]; 50 and 300 μg/mL, 60 min post-exposure) was “significantly elevated”, the ROS content ([7]; 30 min of exposure) was “comparable ROS content to control groups” and the ROS content ([7]; 120 min post-exposure) was “reverted to the normal range”. The inhibition at 50 µg/mL [8] was 98.3%, the “morphological changes of bacterial cells (HRTEM)” value [9] was “disrupted morphology and damaged surface” and the cell viability [10] was 22.16%. For the same molecule, the viability at 24 h, 50 µg/mL ([11]; 24 h) was 22.2%, the viability at 72 h, 50 µg/mL ([11]; 72 h) was 4.95% and the inhibition at 150 µg/mL ([4]; 2 h) was 44.9%. For the same molecule, the inhibition at 150 µg/mL [4] was 29.4%, the “concentration … (zone of inhibition)” value [12] was 150 µg/mL and the inhibition at 50 µg/mL [13] was 80.1%. The “inhibition (CFU)” value [14] was “significant inhibition” and the “concentration … (zone of inhibition)” value [15] was 300 µg/mL and 150 µg/mL.
